From ChEMBL document CHEMBL1138232, “Optimization of naphthalimide-imidazoacridone with potent antitumor activity leading to clinical candidate (HKH40A, RTA 502)” (J Med Chem, 2007)
Values joined by “and” are separate entries in the source; they are usually repeats but may differ in a detail not shown here. Identical values can stand only once.

How the values were obtained:
[1] = Apparent volume of distribution in F344 rat at 20 mg/kg, iv; type: ADME, organism-based; design: dose 20 mg/kg, route intravenous; settings: in vivo
Outline: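 Single i.v. dose of 20 mg/kg to ncr nu/nu mice and an F344 rat. Plasma concentrations followed over time and fitted by nonlinear regression to give distribution and elimination phases, AUC and apparent volumes of distribution. Detection limit 50 nM.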

[2] = test system: MIA PaCa-2; test: Inhibition of tumor growth in PaCa2 cells xenografted nu/nu mouse at 15 mg/kg; type: functional, Homo sapiens
Outline: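 PaCa-2 tumour fragments implanted on the flank of nu/nu mice, 10 per group. Intraperitoneal treatment, Q3Dx4, started 12 days post-inoculation at 80 mm3 tumour volume. Tumour growth inhibition measured.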

[3] = test system: K562; test: Antitumor activity against human K562 cells after 48 hrs; type: functional
Outline: (§1)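 Tested in the NCI 60 human tumour cell line screen, with continuous drug exposure for 48 h. Values include LC50 derived from the screen.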

[4] = test system: IGROV-1; test: Antitumor activity against human IGROV1 cells after 48 hrs; type: functional; settings: IGROV-1, 48 h; outline: as §1
[5] = test system: HCT-15; test: Antitumor activity against human HCT15 cells after 48 hrs; type: functional; settings: HCT-15, 48 h; outline: as §1
[6] = read-out: Log LC50 (the source's name) (converted)

## COc1ccc2c(c1)c(=O)c1c(NCCCN3CCN(CCCN4C(=O)c5cccc6cc([N+](=O)[O-])cc(c56)C4=O)CC3)ccc3ncn2c31.CS(=O)(=O)O
[1]
  Vd: 138 L/kg
[2]
  inhibition in vivo at 15 mg/kg: 53.5%
[3]; Homo sapiens, K562, 48 h
  GI50: 1.74 nM
[3]; read-out: Log TGI (converted)
  TGI: 186 nM and > 1000 nM
[4]
  GI50: 3.39 nM
[4]; [6]
  CC50: > 1000 nM
[4]; read-out: Log TGI (converted)
  TGI: 51.3 nM
[5]
  GI50: 3.09 nM
[5]; [6]
  CC50: > 1000 nM
[5]; read-out: Log TGI (converted)
  TGI: > 1000 nM
